Test: Toxicity liver stage against HepG2, at 10uM
Assay type: cell-based
Design: test concentration 10 uM, cell line HepG2-A16-CD81EGFP
Details: human, HepG2-A16-CD81EGFP cells; read-out: INHIBITION
Outline: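 Uninfected HepG2-A16-CD81EGFP cells, 3 × 10^3 per well, 1536-well, plated on prespotted compound at 10 μM final, parasite-free screening media added to match infected plates; puromycin 10 μM positive, DMSO 0.5% negative; run in parallel with 48 h PbLuc assay at 37 °C, 5% CO2; viability by CellTiter-Glo luminescence, normalized to controls.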

Structure (SMILES) | cytotoxicity at 10 µM [%]
CCCc1nnc(NCc2ccc(OC)c(C#N)c2)o1 | -0.808
O=C([C@H]1CC[C@@H]2[C@@H](CCN2Cc2nccs2)O1)N1CCCCO1 | 6.85
CC(C)c1ccc(CCC(=O)N2CCOCC2c2ncon2)cc1 (configuration not stated) | -4.56
Cc1nc2ccc(Cl)cn2c1CN1CCN(S(=O)(=O)N2CCCC2)CC1 | 16.6
Cc1nc(C2CN(Cc3scnc3C)CCO2)cc(N(C)C)n1 (configuration not stated) | -12.3
CC(=O)N1CCCC(c2nccnc2Nc2nc(C)cc(C)n2)C1 (configuration not stated) | 1.43
Fc1ccc(C2CCCN2Cc2nnnn2C2CC2)cc1 (configuration not stated) | 15.5
Cc1nc(CN2CCCN(CC(=O)N(C)CCC#N)CC2)no1 | 6.28
Cc1cn2c(n1)CCC(NC(=O)c1cc(C(C)C)no1)C2 (configuration not stated) | -2.12
COC(=O)c1cccc(S(=O)(=O)NCc2cccnc2N(C)C)c1 | 5.68
O=C(c1cc(Br)ccc1-n1cnnn1)N1CCCC1 | -9.24
Fc1ccc(NCc2nnsc2Cl)c(OC(F)F)c1 | 0.811
CNC(=O)C1(C)CN(c2nc(C)cc(C)n2)CCO1 (configuration not stated) | 7.92
Cc1cc2n(n1)CC(CNC1CCN(C(=O)c3ccco3)CC1)CN2 (configuration not stated) | 4
O=C(C1CCC1)N1C[C@H]2CNC[C@H]2C1 | -4.1
O=C(C1CC=CC1)N1CCC2(CC1)OCCO2 | 6.9
Cn1cc(C(=O)Nc2cccc(CCN3CCCC3)c2)ccc1=O | 7.76
Cc1nc(CN2CCCN(C(=O)C3(C#N)CCCCC3)CC2)cs1 | -9.98
c1cnc(N2CCO[C@H]3CN(CC4CCOCC4)C[C@H]32)nc1 | -95.9
Cn1cc(S(=O)(=O)NCC(C)(O)c2ccsc2)cn1 (configuration not stated) | 22.1
CCCN1CCCn2nc(CNS(=O)(=O)c3ccc(C)cc3)cc2C1 | 1.6
CN1CCC(c2cccc(Cc3ccc(C(F)(F)F)cc3)n2)CC1 | 3
CC(C)c1ncc2c(n1)CN(Cc1nc(-c3ccsc3)no1)CC2 | 2.05

Structure (SMILES) | cytotoxicity at 10 µM [%]
COCCOC(=O)N1CCC(c2nccn2CC2CC2)CC1 | -2.08
CCc1nc(C2CCCN2C(=O)CCCn2cccn2)no1 (configuration not stated) | -13.1
CCn1c(CN(C)Cc2cnc(C)s2)nc2c(F)cccc21 | -42
CNC(=O)[C@H]1C[C@H]2OCC[C@H]2N(CC2CCOCC2)C1 | 6.46
CCCS(=O)(=O)N1CCC2(CC1)CC(=O)N(CCCc1ccccc1)C2 | 8.35
O=C([C@H]1CCCO1)N1Cc2nccn2CC(COc2cccnc2)C1 (some centres not stated) | 7.45
CN1CCCC1CCn1ccnc1-c1nc2ccccc2[nH]1 (configuration not stated) | 5.47
O=C1CO[C@@H]2CN(CC3CCOCC3)C[C@H]2N1CC1CC1 | 1.57
Cc1cccc(CN2CCC(Cc3ccccc3F)CC2)n1 | 1.88
Cc1ccc(CN2CCOC(c3cnccn3)C2)s1 (configuration not stated) | -2.81
CCOCC1CN(Cc2nccs2)Cc2nn(CC3CC3)cc21 (configuration not stated) | -1.81
c1cnn(-c2ccc(CCNC3CCN(C4CC4)C3)cc2)c1 (configuration not stated) | 2.84
CC(CN1CCCC1=O)NC(=O)c1ccc(-c2ccco2)[nH]c1=O (configuration not stated) | -5.04
CCOCC1c2c(cnn2C)CCN1C(=O)c1ccncn1 (configuration not stated) | -141
CCc1nc(C)ncc1C(=O)N1CCN(CC)c2ccccc21 | -10.1
O=C(NCCC(=O)N1CCCCCCC1)c1ccoc1 | -22.2
COc1cccc(-c2n[nH]c3c2CN(C(=O)c2cccc(=O)[nH]2)CC3)c1 | -5.66
Fc1cc(CNCc2ccc3c(c2)CCO3)ccc1N1CCOCC1 | -7.24
Cc1ccc(C(=O)N2CCC3(CCC(=O)N(CC(C)O)C3)CC2)c(O)c1 (configuration not stated) | 11
CN(Cc1ccco1)[C@@H]1CN(Cc2nccs2)C[C@@H]2CCCO[C@@H]21 | 6.07
CCC(NC(=O)CS(=O)(=O)C1CCCC1)c1cc(F)ccc1F (configuration not stated) | 0.217
CS(=O)(=O)N1CCc2ncc(CNC(=O)C3CCC3)n2CC1 | 10.9
COc1c(Cl)cc(C(=O)NCc2n[nH]c(C)n2)cc1Cl | 1.42

Structure (SMILES) | cytotoxicity at 10 µM [%]
O=C(NCCc1ccc(F)cc1)NCC(O)c1cccc(F)c1 (configuration not stated) | -1.14
Cc1nccnc1CN1CCC2(CCCN(C3CCOCC3)C2=O)C1 (configuration not stated) | -5.44
Cc1ccc(OC2(C(=O)NC(C)Cc3ccsc3)CCNCC2)cc1 (configuration not stated) | -15.4
O=C(NCc1ccccn1)NCc1ccc(Cl)s1 | -7.52
Cc1nc(CN2CCCC(CCNS(C)(=O)=O)C2)c[nH]1 (configuration not stated) | -10.2
N#Cc1cc(CSCCN2CCOCC2)ccc1F | -7.73
Cc1nc2n(n1)CC(NCCc1cccs1)CC2 (configuration not stated) | -9.77
Cc1cnc(N2CC[C@@H]3CN(CCC(C)C)S(=O)(=O)[C@@H]3CC2)nc1 | -3.1
Cc1oncc1C(=O)N[C@@H]1CN(CC2CC2)C[C@@H]2CCCO[C@@H]21 | -103
NC(=O)CN(CC(N)=O)Cc1cccc(Oc2ccccc2)c1 | -5.05
Cc1nc(C(=O)N(CC(=O)N(C)C)CC(F)(F)F)c2ccccn12 | -16.4
CN1C(=O)CC2(CCNCC2)c2ccccc21 | -3.92
Cc1cc(CN2CCN(C(=O)c3sccc3C3CC3)CC2)no1 | -10
Cn1cc(NCCOc2ccc(F)cc2)cn1 | -1.51
O=C(CCN1C[C@@H]2CC[C@H]1CN(c1ncccn1)C2)NCc1ccco1 | -1.18
CN(C)c1ccc(CCCNC(=O)Nc2ccc(C#N)cc2)cc1 | -1.14
CNS(=O)(=O)CC(=O)NC(C)Cc1ccc(-c2ccccc2)cc1 (configuration not stated) | 7.69
COCC1N(C(=O)c2ccco2)C2CCC1(O)CC2 (configuration not stated) | 1.4
Cc1noc(C)c1CN1CCN(C(C)c2nc(C3CC3)no2)CC1 (configuration not stated) | -16.5
COCCN(Cc1ccco1)Cc1nc(-c2ccccc2C)no1 | 6.72
CCc1noc(CNc2cc3c(cc2Cl)OCCCO3)n1 | -1.98
CCn1ncc2c1C(COCC1CC1)N(Cc1ccccn1)CC2 (configuration not stated) | 10.9
CC(C)C(NCc1ccc(Cn2cncn2)cc1)c1ccc(F)cn1 (configuration not stated) | -0.593

Structure (SMILES) | cytotoxicity at 10 µM [%]
CN1CCC(c2n[nH]c(=O)n2-c2cccc(Cl)c2)CC1 | 33.9
COC(=O)CN(C(=O)c1ccc(Cl)o1)c1cccc(F)c1 | 6.11
O=C(c1ccc(-n2ccnc2)cc1)N1CCCC1 | -7.55
COC(=O)c1ccc(N2CCC(c3ccccc3)CC2)nn1 | -3.59
COc1c(C2CCCN2C(=O)c2cccc(C)n2)c(C)nn1C (configuration not stated) | -7.52
CC(c1ccco1)N(C)Cc1cccc(C(=O)Nc2nccn2C)c1 (configuration not stated) | -7.33
COc1ccc(OCc2nc(C(=O)N3CCCNC(=O)C3)co2)cc1 | -45.1
CCN(CC)c1ccc(NC(=O)NC(C)Cn2cccn2)cn1 (configuration not stated) | 1.35
CCN(Cc1ccc2c(c1)OCCO2)C(=O)NCCc1cnn(C)c1 | -3.72
Cc1cccc(CN2CCC(N(C)Cc3nnc(C4CC4)n3C)C2)c1 (configuration not stated) | -6.04
CCSCc1nc(O)c2nnn(C3CCN(Cc4ccco4)CC3)c2n1 | 8.79
CCOc1ccc(Cl)cc1C(C(=O)O)N1CCC(CO)CC1 (configuration not stated) | 2.93
O=C(CCN1CCSCC1c1ccccc1)N1CCOCC1 (configuration not stated) | -12.5
CN(C)S(=O)(=O)N1C[C@H](Oc2cccnc2)[C@H]2OCCC[C@H]21 | 14.8
Cc1cccc(CNC(=O)NCC2CCN(Cc3ncc[nH]3)C2)c1 (configuration not stated) | 1.86
O=C(NS(=O)(=O)c1cnn(-c2ccccc2F)c1)c1ccco1 | -8.86
COc1ccc(CNC(=O)CCCc2nnc3ccc(OC)nn23)cc1 | -5.36
O=C(NCCOc1ccc2c(c1)CCC2)N1CCS(=O)(=O)CC1 | -1.71
Cc1[nH]ccc1C(=O)N1CCN(C)C2(CCC(=O)N(C)CC2)C1 (configuration not stated) | 5.95
CC(C)CC1CC(=O)Nc2c1cnn2Cc1ccco1 (configuration not stated) | -2.75
CCOc1ccc(Cl)c(C(=O)N(C)C)n1 | -11.3
O=C(CCCN1CCOCC1)N1CCCC(CO)(CC2CC2)C1 (configuration not stated) | -1.5
CCn1nnnc1-c1cccc(NCc2nc(C)ccc2O)c1 | -1.71

Structure (SMILES) | cytotoxicity at 10 µM [%]
Cc1ncsc1CNCC(C)c1nc2ccccc2o1 (configuration not stated) | 4.17
COCc1noc(Cn2ncn3cccc3c2=O)n1 | -5.56
CN1CC2(CCN(C(=O)CCc3nc4cccnc4n3C)C2)OC1=O (configuration not stated) | 1.56
C1CC(c2noc(C3CC3)n2)N(Cc2nnc(C3CC3)o2)C1 (configuration not stated) | -5.83
Cc1cc(C(=O)N2CCCC2c2nc(O)cc(C(C)C)n2)on1 (configuration not stated) | -3.42
O=C(Cc1csc(-c2ccccc2F)n1)NCc1cccc(C(=O)O)c1 | -5.48
Cn1cnnc1C1CCCN(c2nc3ccccc3o2)C1 (configuration not stated) | -17.4
Cc1nc(C)n(C2CCCN(C(=O)c3cscn3)C2)n1 (configuration not stated) | -8.78
Cc1cccc2c1nc1n2[C@@H](CNC(=O)NC(C)C)COC1 | 0.0962
Cc1cc(C)n(C2CCCN(C(=O)c3ccn(C)c(=O)c3)C2)n1 (configuration not stated) | -5.72
CC(C(=O)NCCN1CCOCC1)n1cncn1 (configuration not stated) | -2.85
COCCOc1ccc(NC(=O)N(C(C)C)C2CC2)cn1 | -9.59
CCc1ccc(CN2C[C@@H]3COC[C@H](NS(C)(=O)=O)[C@@H]3C2)o1 | -2.01
Cc1cncc(NC(=O)c2ccc(CN3CC[C@H](O)C3)cc2)c1 | 12.4
CCOc1cncc(N2CCN(c3ccccc3O)CC2)n1 | 25.7
CN1CCN(c2cc(CNCc3cccc4c3OCO4)ccn2)CC1 | -5.31
c1cc2occc2c(N2CCCC(c3nncn3C3CC3)C2)n1 (configuration not stated) | 1.97
COc1ccc(CN2CCO[C@@H]3C[C@@H](C(=O)NC(C)C)C[C@H]32)cc1 | 8.31
CN(CCS(=O)(=O)c1cc(Cl)ccc1Cl)CC(=O)Nc1cccc(F)c1 | 13.9
CC(C)n1ccnc1CN1CCCN(C(=O)c2cscn2)CC1 | -1.63
